Compounds with a hit are over-represented: about 1.2% of the library has one in this group of screens.
ARNT-TACC3 inh: disrupts binding between human ARNT and TACC3 | Q9Y6A5 | AlphaScreen His-ARNT PAS-B/GST-TACC3 binding, luminescence; TACC3 fragment carries E629A point mutation | inhibition, % at 9.99 µM | hit rate 0.66% among 390,000;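 active means mean inhibition of replicates at least 50% and at least half of replicates each reaching 50%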;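 further: 0% = complete ARNT plus TACC3 wells and 100% = ARNT alone without TACC3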
CAL PDZ FP-1: blocks peptide binding to human CAL PDZ domain; Q9HD26; purified CAL PDZ, TMR-peptide fluorescence polarization, 1 h; inhibition, % at 20 µM; hit rate 0.02% among 330,000; AID 504414;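 active means highest replicate inhibition of at least 40%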;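 further: plate controls were DMSO neutral control wells for no effect and unlabeled competitor peptide control wells for full effect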
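Test system: tagged CAL PDZ domain / Buffer or medium: sodium phosphate/NaCl buffer pH 7.4 with TCEP, IgG, Thesit / Reagent: TMR-labelled reporter peptide T*-PRC34 bound in PDZ groove / Compound dosing: single point, 20 µM / Schedule: 1 h incubation at room temperature before polarization reading / Technique: fluorescence polarization (mP) / Benchmarks: unlabelled peptide, DMSO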
CAL PDZ FP-2: CAL PDZ (human) peptide binding inhibition. Q9HD26. purified CAL PDZ, TMR-peptide fluorescence polarization, 1 h. inhibition, % at 24.9 µM. hit rate 0.92% among 300,000;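 active means mean inhibition of at least 30% with at least half of replicates also reaching 30%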;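 further: 0% = DMSO neutral control and 100% = excess unlabeled competitor peptide PRC23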
ARNT Alpha ctr-1: counter-screen for ARNT/TACC3 inhibitors: AlphaScreen artifacts. AC50, µM (top dose mostly 68 µM), for inactives: at the highest dose activity change, negative = signal decrease. hit rate 50% among 1,200. shares compounds with ARNT-TACC3 inh. AID 651705. His-ARNT PASB-GST AlphaScreen artifact counter-screen, luminescence;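 active means every separate test run was called active for a drop in luminescence, with AC50 within twice the top valid dose, actives reach about 71 µM in these data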
ARNT Alpha ctr-2: counter-screen for ARNT-TACC3 inhibitors: AlphaScreen artifacts. Dual-tagged His-ARNT PASB-GST AlphaScreen artifact counter-screen. hit rate 70% among 45. AID 720564. shares compounds with ARNT-TACC3 inh. AC50, µM;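 active means luminescence drop, with half-maximal potency fitted within twice the sample's top valid dose, cut at about 70 µM in these data; inactive means the rest, including signal moving the wrong way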
Numbers without * were called inactive; . = no result shown; [ ] = dose if it differs, or a comment.

SMILES | ARNT-TACC3 inh | CAL PDZ FP-1 | CAL PDZ FP-2 | ARNT Alpha ctr-1 | others
Cc1noc(C)c1S(=O)(=O)Nc1ccc2c(c1)C(=O)N([C@@H](C)CO)C[C@H](C)[C@@H](CN(C)S(=O)(=O)c1ccccc1)O2 | 2 | . | . | .
Cc1sc2nc(SCC(=O)Nc3cccc(S(N)(=O)=O)c3)[nH]c(=O)c2c1C | -7 | -2 | -5 | .
O=C1c2cccnc2C(=O)N1Cc1ccc(S(=O)(=O)NCc2ccco2)s1 | 57* | -3 | -2 | -8%
COc1ccccc1C#Cc1ccc([C@H]2[C@@H](C#N)N(C(=O)C3CC3)[C@@H]2CO)cc1 | -4 | . | . | .
O=C(Nc1ccc(S(=O)(=O)Nc2ncccn2)cc1)c1ccccc1NS(=O)(=O)c1ccc(F)cc1 | -5 | -2 | 0 | .
O=C(CSc1ccc(-c2ccccn2)nn1)NC1CCCCC1 | 55* | -1 | -2 | 26µM* | ARNT Alpha ctr-2=20*
O=C(CSc1ccc(-c2ccccn2)nn1)NCc1ccccc1 | 102* | -1 | 0 | 41µM*
COc1ccc(C2CC(=O)Oc3c(C(CCN4CCCCC4)c4ccc(N(C)C)cc4)c(OC)cc(OC)c32)cc1 (stereo not given) | 39* | 0 | -2 | 17µM*
O=C(N[C@H]1CC[C@@H](CCn2cc(-c3ccccn3)nn2)O[C@H]1CO)c1ccccc1 | 81* | . | . | 33µM*
C[C@H](CO)N1C[C@H](C)[C@@H](CN(C)Cc2ccccn2)Oc2ncc(C#CC3(O)CCCC3)cc2C1=O | 19* | . | . | -9%[38 µM]
Cn1c(N)c(C(=O)c2cc(-c3ccccn3)nc3ccccc23)c(=O)[nH]c1=O | 29* | -4 | 8 | -15%
O=C(CN1CCN(Cc2ccccc2)CC1)Nc1ccc([N+](=O)[O-])cc1C(=O)Nc1ccccc1F | 9 | -2 | 1 | .
O=C(CCN1CCCCC1)NCC[C@@H]1CC[C@@H](NC(=O)Cc2cccnc2)[C@H](CO)O1 | -16 | . | . | .
O=C(N[C@@H]1CC[C@@H](CCNS(=O)(=O)c2ccccc2)O[C@@H]1CO)c1cccnc1 | -1 | . | . | .
C[C@H]1CN([C@@H](C)CO)C(=O)Cc2cc(NS(=O)(=O)c3cccs3)ccc2O[C@@H]1CN(C)C(=O)Nc1ccccc1 | 7 | . | . | .
COc1cccc(NC(=O)N[C@H]2C=C[C@@H](CC(=O)N3CCCCC3)O[C@@H]2CO)c1 | -8 | . | . | .
C[C@@H]1CN([C@H](C)CO)C(=O)Cc2cc(NS(=O)(=O)c3ccccc3)ccc2O[C@H]1CN(C)Cc1ccncc1 | -5 | . | . | .
O=C(NCc1ccccn1)c1c(-c2ccccc2)sc2ccccc12 | 59* | 0 | -5 | -17%
Cc1nc(Nc2ccc(C(=O)O)cc2)nc(Nc2ccc(C(=O)O)cc2)c1[N+](=O)[O-] | 64* | -2 | . | 9.4µM*
CCN(CC)c1ccc(N=Cc2ccc(N(CC)CC)cc2O)cc1 | 4 | -2 | . | .
CO[C@@H]1CC[C@@H]2CCN(C)C(=O)[C@@H](C)[C@H](OC)CN(C)C(=O)c3cccc(C#N)c3OC[C@@H]1O2 | -4 | . | . | .
CCCc1c(C)c2cccc(C)c2[nH]c1=O | -8 | . | -6 | .
COc1ccc(S(=O)(=O)N(C)C[C@@H]2Oc3c(NC(=O)c4ccncc4)cccc3C(=O)N([C@H](C)CO)C[C@@H]2C)cc1 | 2 | . | . | .
O=C(Nc1nc(-c2ccccn2)cs1)c1cc(S(=O)(=O)N2CCOCC2)ccc1F | 74* | -1 | -4 | 23µM*
O=C(Oc1c(Cl)cc(Cl)c2cccnc12)N1CCOCC1 | -3 | -1 | -1 | .
SMILES | ARNT-TACC3 inh | CAL PDZ FP-1 | CAL PDZ FP-2 | ARNT Alpha ctr-1 | others
C[C@@H]1CCCCO[C@H](CN(C)S(C)(=O)=O)[C@@H](C)CN([C@@H](C)CO)C(=O)c2cc(NC(=O)Nc3ccccc3)ccc2O1 | 3 | . | . | .
Cc1cccc(S(=O)(=O)N2C[C@@H](O)COC[C@@H]3O[C@@H](CC(=O)N4CCN(C)CC4)CC[C@H]32)c1 | -11 | . | . | .
CCN(CC)C(=O)CN1C(=O)C(=O)c2ccccc21 | 2 | -1 | 0 | .
O=C(Nc1ccccc1C(F)(F)F)c1ncn[nH]1 | 59* | -3 | -1 | -28%
O=C1CCCC2=C1C(c1ccncc1)Nc1ccccc1N2 (stereo not given) | 7 | 0 | -2 | .
COc1cccc(CNC(=O)C[C@@H]2C=C[C@H](NC(=O)C3CC3)[C@H](CO)O2)c1 | -2 | . | . | .
Cc1noc(C)c1S(=O)(=O)Nc1ccc2c(c1)CC(=O)N([C@@H](C)CO)C[C@H](C)[C@@H](CN(C)C(=O)Nc1ccc(F)cc1)O2 | -14 | . | . | .
C[C@H]1CN([C@@H](C)CO)C(=O)Cc2cc(NC(=O)Nc3cccc4ccccc34)ccc2O[C@@H]1CN(C)Cc1ccc(Oc2ccccc2)cc1 | 61* | . | . | 34µM*
CCCC(=O)Nc1ccc2c(c1)OC[C@H](C)N(Cc1ccccn1)C[C@@H](C)[C@@H](OC)CN(C)C2=O | 5 | . | . | .
COCc1cc(CN2CCN(C)CC2)c(O)c2ncccc12 | 67* | 0 | -1 | 10µM*
Clc1cccc(CNc2nc(-c3ccccn3)nnc2-c2ccccc2)c1 | . | . | . | 2.2µM*
Oc1ccc(C=NN=Cc2ccco2)c(O)c1 | 0 | 0 | -5 | .
O=C(N[C@H]1CC[C@H](CCn2cc(-c3ccccn3)nn2)O[C@@H]1CO)c1ccc(F)cc1 | 59* | . | . | 59µM*
CN1CCN(C(=O)c2cc3c(c(-c4cccc(-c5ccccc5F)c4)n2)[C@H](CCO)N([S@@](=O)C(C)(C)C)C3)CC1 | 12 | . | . | .
CO[C@H]1CN(C)C(=O)c2cc(NS(=O)(=O)Cc3ccccc3)ccc2OC[C@H](C)NC[C@@H]1C | -1 | . | . | .
C[C@H](CO)N1C[C@H](C)[C@@H](CN(C)Cc2ccc(Oc3ccccc3)cc2)Oc2ccc(NS(=O)(=O)c3ccc(Cl)cc3)cc2C1=O | 1 | . | . | .
O=C(CNc1cc([N+](=O)[O-])ccc1NCCO)Nc1cccc(S(=O)(=O)N2CCCCC2)c1 | 22 | 0 | -3 | .
CC(C)NC(=O)Nc1ccc2c(c1)C(=O)N([C@@H](C)CO)C[C@@H](C)[C@@H](CN(C)Cc1ccc(C(F)(F)F)cc1)OCCCC[C@@H](C)O2 | 7 | . | . | .
COc1cccc(CNc2cccc3cccnc23)c1O | 23 | -2 | . | .
Cc1ccc(C(=O)Nc2nc(-c3ccccn3)cs2)cc1S(=O)(=O)N1CCOCC1 | 66* | -4 | -4 | 24µM* | ARNT Alpha ctr-2=10*
C[C@@H]1CN([C@H](C)CO)C(=O)c2cccc(NS(=O)(=O)c3cn(C)cn3)c2O[C@H]1CN(C)C(=O)NC1CCCCC1 | -5 | . | . | .
CCCCNC(=O)CCC(=O)N1CCN(C(c2ccccc2)c2ccccc2)CC1 | 49* | -1 | -6 | -8%
Cc1ccc(C(=O)NN2C(=O)CSC2=S)cc1 | -10 | -1 | -4 | .
CCCNC(=O)N1C[C@H](C)[C@H](OC)CN(C)C(=O)c2ccc(NC(C)=O)cc2OC[C@@H]1C | -4 | . | . | .
COc1ccc(-c2nn(-c3ccccc3)cc2C(=O)N(C)CC(=O)Nc2cccc(F)c2)cc1 | -1 | -1 | -5 | .
C[C@H]1CN([C@@H](C)CO)C(=O)c2ccccc2-c2ccccc2CO[C@@H]1CN(C)C(=O)Nc1ccnc(N2CCOCC2)c1 | 10 | . | . | .
Cc1ccc(SCc2nc(N)nc(Nc3ccccc3C)n2)c(C)c1 | 3 | -2 | -1 | .

Source: PubChem BioAssay
